Laboratory results as given in ChEMBL document CHEMBL1140754, “Synthesis and insecticidal evaluation of novel N'-tert-butyl-N'-substitutedbenzoyl-N-5-chloro-6-chromanecarbohydrazide derivatives” (2008).
In brackets after ≈: the same amount, converted by molar mass.

These molecules were tested on Mythimna separata (assay: Larvicidal activity against Oriental armyworm).
Assay type: functional
Method in brief: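 Oriental armyworm (Mythimna separata) larvae dosed by foliar application. Each treatment run in triplicate. LC50 derived by Probit analysis. Reference insecticides were tested under the same conditions.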

**Q.** With CC(C)(C)N(NC(=O)c1ccc2c(c1Cl)CCCO2)C(=O)c1ccc(Cl)cc1 as the molecule, how does the LC50 read?
**A.** 4.06 µg/mL (≈ 9.64 µM)

**Q.** How did the LC50 turn out when CC(C)(C)N(NC(=O)c1ccc2c(c1Cl)CCCO2)C(=O)c1ccc(Cl)cc1Cl was run?
**A.** 4.11 µg/mL (≈ 9.02 µM)

**Q.** For CC(C)(C)N(NC(=O)c1ccc2c(c1Cl)CCCO2)C(=O)c1cc(Cl)cc(Cl)c1, which LC50 is on record?
**A.** 4.11 µg/mL (≈ 9.02 µM)

**Q.** For CC(C)(C)N(NC(=O)c1ccc2c(c1Cl)CCCO2)C(=O)c1c(Cl)cc(Cl)cc1Cl, which LC50 is on record?
**A.** > 500 µg/mL

**Q.** How did the LC50 turn out when CC(C)(C)N(NC(=O)c1ccc2c(c1Cl)CCCO2)C(=O)c1c(Cl)cc(C(F)(F)F)cc1Cl was run?
**A.** > 500 µg/mL

**Q.** With CC(C)(C)N(NC(=O)c1ccc2c(c1Cl)CCCO2)C(=O)c1ccccc1F as the molecule, how does the LC50 read?
**A.** 4.75 µg/mL (≈ 11.7 µM)

**Q.** For CC(C)(C)N(NC(=O)c1ccc2c(c1Cl)CCCO2)C(=O)c1ccccc1[N+](=O)[O-], which LC50 is on record?
**A.** 6.54 µg/mL (≈ 15.1 µM)

**Q.** How did the LC50 turn out when CC(C)(C)N(NC(=O)c1ccc2c(c1Cl)CCCO2)C(=O)c1ccc([N+](=O)[O-])cc1 was run?
**A.** 29.7 µg/mL (≈ 68.8 µM)

**Q.** CC(C)(C)N(NC(=O)c1ccc2c(c1Cl)CCCO2)C(=O)c1ccc(F)cc1F was tested. Which LC50 did it give?
**A.** 5.69 µg/mL (≈ 13.5 µM)

**Q.** For CC(C)(C)N(NC(=O)c1ccc2c(c1Cl)CCCO2)C(=O)c1cccc(I)c1, which LC50 is on record?
**A.** 30.2 µg/mL (≈ 58.9 µM)

**Q.** For COc1ccc(C(=O)N(NC(=O)c2ccc3c(c2Cl)CCCO3)C(C)(C)C)cc1, which LC50 is on record?
**A.** 25.1 µg/mL (≈ 60.1 µM)

**Q.** For COc1ccc(C(=O)N(NC(=O)c2ccc3c(c2Cl)CCCO3)C(C)(C)C)cc1OC, which LC50 is on record?
**A.** 19.8 µg/mL (≈ 44.2 µM)

**Q.** For COc1cc(C(=O)N(NC(=O)c2ccc3c(c2Cl)CCCO3)C(C)(C)C)cc(OC)c1OC, which LC50 is on record?
**A.** 42.7 µg/mL (≈ 89.4 µM)

**Q.** CCOc1ccc(C(=O)N(NC(=O)c2ccc3c(c2Cl)CCCO3)C(C)(C)C)cc1 was tested. Which LC50 did it give?
**A.** 215 µg/mL (≈ 500 µM)

**Q.** CC(C)(C)N(NC(=O)c1ccc2c(c1Cl)CCCO2)C(=O)c1cccc(Cl)c1 was tested. Which LC50 did it give?
**A.** 5.98 µg/mL (≈ 14.2 µM)

**Q.** For Cc1cc(C)cc(C(=O)N(NC(=O)c2ccc3c(c2C)OCCO3)C(C)(C)C)c1, which LC50 is on record?
**A.** 1.4 µg/mL (≈ 3.53 µM)

**Q.** With CC(C)(C)N(NC(=O)c1ccc2c(c1Cl)CCCO2)C(=O)c1ccccc1 as the molecule, how does the LC50 read?
**A.** 5 µg/mL (≈ 12.9 µM)

**Q.** How did the LC50 turn out when Cc1ccccc1C(=O)N(NC(=O)c1ccc2c(c1Cl)CCCO2)C(C)(C)C was run?
**A.** 31.3 µg/mL (≈ 78.1 µM)

**Q.** With Cc1cccc(C(=O)N(NC(=O)c2ccc3c(c2Cl)CCCO3)C(C)(C)C)c1 as the molecule, how does the LC50 read?
**A.** 2.78 µg/mL (≈ 6.93 µM)

**Q.** With Cc1ccc(C(=O)N(NC(=O)c2ccc3c(c2Cl)CCCO3)C(C)(C)C)c(C)c1 as the molecule, how does the LC50 read?
**A.** 6.14 µg/mL (≈ 14.8 µM)

**Q.** Which LC50 does the source give for COc1cccc(C(=O)N(NC(=O)c2ccc3c(c2Cl)CCCO3)C(C)(C)C)c1 here?
**A.** 11.4 µg/mL (≈ 27.3 µM)

**Q.** How did the LC50 turn out when CC(C)(C)N(NC(=O)c1ccc2c(c1Cl)CCCO2)C(=O)c1ccc([N+](=O)[O-])cc1Cl was run?
**A.** 8.47 µg/mL (≈ 18.2 µM)

**Q.** Which LC50 does the source give for Cc1cc(C)c(C(=O)N(NC(=O)c2ccc3c(c2Cl)CCCO3)C(C)(C)C)c(C)c1 here?
**A.** > 500 µg/mL

**Q.** How did the LC50 turn out when COc1ccccc1C(=O)N(NC(=O)c1ccc2c(c1Cl)CCCO2)C(C)(C)C was run?
**A.** 10.1 µg/mL (≈ 24.2 µM)

**Q.** For CC(C)(C)N(NC(=O)c1ccc2c(c1Cl)CCCO2)C(=O)c1cccc([N+](=O)[O-])c1, which LC50 is on record?
**A.** 399 µg/mL (≈ 924 µM)

**Q.** How did the LC50 turn out when Cc1cc(C)cc(C(=O)N(NC(=O)c2ccc3c(c2Cl)OCCO3)C(C)(C)C)c1 was run?
**A.** 1.4 µg/mL (≈ 3.36 µM)

**Q.** For Cc1ccc(C(=O)N(NC(=O)c2ccc3c(c2Cl)CCCO3)C(C)(C)C)cc1, which LC50 is on record?
**A.** 5.57 µg/mL (≈ 13.9 µM)

**Q.** How did the LC50 turn out when CC(C)(C)N(NC(=O)c1ccc2c(c1Cl)CCCO2)C(=O)c1ccc(I)cc1 was run?
**A.** 43.5 µg/mL (≈ 84.9 µM)

**Q.** CC(C)(C)N(NC(=O)c1ccc2c(c1Cl)CCCO2)C(=O)c1ccccc1Cl was tested. Which LC50 did it give?
**A.** 10.8 µg/mL (≈ 25.5 µM)

**Q.** CC(C)(C)N(NC(=O)c1ccc2c(c1Cl)CCCO2)C(=O)c1ccc(Cl)cc1[N+](=O)[O-] was tested. Which LC50 did it give?
**A.** 2.73 µg/mL (≈ 5.85 µM)

**Q.** For Cc1cc(C)cc(C(=O)N(NC(=O)c2ccc3c(c2Cl)CCCO3)C(C)(C)C)c1 [N'-TERT-BUTYL-N'-(3,5-DIMETHYLBENZOYL)-N-5-CHLORO-6-CHROMANECARBOHYDRAZIDE], which LC50 is on record?
**A.** 2.25 µg/mL (≈ 5.42 µM)

**Q.** Which LC50 does the source give for CC(C)(C)N(NC(=O)c1ccccc1)C(=O)c1ccccc1 [RH-5849] here?
**A.** 24.4 µg/mL (≈ 82.3 µM)

**Q.** How did the LC50 turn out when CCc1ccc(C(=O)NN(C(=O)c2cc(C)cc(C)c2)C(C)(C)C)cc1 [TEBUFENOZIDE] was run?
**A.** 1.59 µg/mL (≈ 4.51 µM)
